≈ marks a conversion by molar mass, not a printed value.
Experiments:
Assay type in all cases: functional
Enterococcus faecium = test: Antibacterial activity against vancomycin-resistant Enterococcus faecium ATCC 700221 assessed as inhibition of bacterial growth by Mueller-Hinton broth based assay
Enterococcus faecalis = test: Antibacterial activity against vancomycin-resistant Enterococcus faecalis ATCC 51299 assessed as inhibition of bacterial growth by Mueller-Hinton broth based assay
Staphylococcus aureus = test: Antibacterial activity against Staphylococcus aureus ATCC 33591 assessed as reduction in bacterial growth by Mueller-Hinton broth based assay
In short: (§1)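 Broth MIC by standard procedure in Mueller-Hinton broth, for both B. subtilis 168 and S. aureus ATCC 33591.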

[1] = system: Mycolicibacterium smegmatis; test: Antimycobacterial activity against Mycobacterium smegmatis MC2 155 assessed as inhibition of bacterial growth measured after 2 days by resazurin dye based analysis; conditions: MC2 155, 48 h, time 2 day
In short: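 Strains grown in 7H9 broth with 0.2% glycerol, 10% OADC and 0.05% Tween-80. Inoculum was about 5 × 10^5 CFU/mL, checked by plating on 7H10/OADC agar to be 3–8 × 10^5. Read at 2 days for M. smegmatis and 7 days for M. tuberculosis H37Ra, M. bovis and M. avium. Resazurin 30 μg/mL was then added for one further day. Values are averages of at least two experiments.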

Bacillus subtilis = test: Antibacterial activity against Bacillus subtilis 168 assessed as reduction in bacterial growth by Mueller-Hinton broth based assay; in short: as §1

SMILES	MIC (Enterococcus faecium)	MIC (Enterococcus faecalis)	MIC (Staphylococcus aureus)	MIC [1]	MIC (Bacillus subtilis)
CN(C)CCCNC(=O)[C@@H]1NC(=O)[C@@H]2Cc3ccc(cc3)Oc3cc4cc(c3O)-c3ccc5c(c[nH]c5c3)C[C@@H](NC(=O)C(N)c3ccc(O)cc3)C(=O)N[C@H](c3ccc(O)cc3)C(=O)N[C@H]4C(=O)N[C@@H](C(=O)N2C)c2ccc(cc2)Oc2cc1ccc2O (stereo not given in full)	2 µg/mL (≈ 1.66 µM)	–	–	–	–
CCCCCCCCNC(C(=O)N[C@@H]1Cc2c[nH]c3cc(ccc23)-c2cc3cc(c2O)Oc2ccc(cc2)C[C@H]2C(=O)N[C@@H](C(=O)O)c4ccc(O)c(c4)Oc4ccc(cc4)[C@@H](NC(=O)[C@@H]3NC(=O)[C@@H](c3ccc(O)cc3)NC1=O)C(=O)N2C)c1ccc(O)cc1 (stereo not given in full)	–	8 µg/mL (≈ 6.49 µM)	–	–	–
CCCCNC(C(=O)N[C@@H]1Cc2c[nH]c3cc(ccc23)-c2cc3cc(c2O)Oc2ccc(cc2)C[C@H]2C(=O)N[C@@H](C(=O)O)c4ccc(O)c(c4)Oc4ccc(cc4)[C@@H](NC(=O)[C@@H]3NC(=O)[C@@H](c3ccc(O)cc3)NC1=O)C(=O)N2C)c1ccc(O)cc1 (stereo not given in full)	–	–	16 µg/mL (≈ 13.6 µM)	–	–
CN1C(=O)[C@@H]2NC(=O)[C@@H]3NC(=O)[C@@H](c4ccc(O)cc4)NC(=O)[C@H](NC(=O)C(Nc4cc(F)cc(F)c4F)c4ccc(O)cc4)Cc4c[nH]c5cc(ccc45)-c4cc3cc(c4O)Oc3ccc(cc3)C[C@H]1C(=O)N[C@@H](C(=O)O)c1ccc(O)c(c1)Oc1ccc2cc1 (stereo not given in full)	4 µg/mL (≈ 3.2 µM)	8 µg/mL (≈ 6.39 µM)	8 µg/mL (≈ 6.39 µM)	> 128 µg/mL	4 µg/mL (≈ 3.2 µM)
CCCCCCCCCCCNC(C(=O)N[C@@H]1Cc2c[nH]c3cc(ccc23)-c2cc3cc(c2O)Oc2ccc(cc2)C[C@H]2C(=O)N[C@@H](C(=O)O)c4ccc(O)c(c4)Oc4ccc(cc4)[C@@H](NC(=O)[C@@H]3NC(=O)[C@@H](c3ccc(O)cc3)NC1=O)C(=O)N2C)c1ccc(O)cc1 (stereo not given in full)	–	4 µg/mL (≈ 3.14 µM)	16 µg/mL (≈ 12.5 µM)	–	–
CN1C(=O)[C@@H]2NC(=O)[C@@H]3NC(=O)[C@@H](c4ccc(O)cc4)NC(=O)[C@H](NC(=O)C(Nc4ccc(F)cc4)c4ccc(O)cc4)Cc4c[nH]c5cc(ccc45)-c4cc3cc(c4O)Oc3ccc(cc3)C[C@H]1C(=O)N[C@@H](C(=O)O)c1ccc(O)c(c1)Oc1ccc2cc1 (stereo not given in full)	8 µg/mL (≈ 6.58 µM)	8 µg/mL (≈ 6.58 µM)	8 µg/mL (≈ 6.58 µM)	> 128 µg/mL	2 µg/mL (≈ 1.65 µM)
CN1C(=O)[C@@H]2NC(=O)[C@@H]3NC(=O)[C@@H](c4ccc(O)cc4)NC(=O)[C@H](NC(=O)C(Nc4cccc(C(F)(F)F)c4)c4ccc(O)cc4)Cc4c[nH]c5cc(ccc45)-c4cc3cc(c4O)Oc3ccc(cc3)C[C@H]1C(=O)N[C@@H](C(=O)O)c1ccc(O)c(c1)Oc1ccc2cc1 (stereo not given in full)	16 µg/mL (≈ 12.6 µM)	8 µg/mL (≈ 6.32 µM)	8 µg/mL (≈ 6.32 µM)	> 128 µg/mL	4 µg/mL (≈ 3.16 µM)
CN1C(=O)[C@@H]2NC(=O)[C@@H]3NC(=O)[C@@H](c4ccc(O)cc4)NC(=O)[C@H](NC(=O)C(Nc4cc(Cl)cc(Cl)c4Cl)c4ccc(O)cc4)Cc4c[nH]c5cc(ccc45)-c4cc3cc(c4O)Oc3ccc(cc3)C[C@H]1C(=O)N[C@@H](C(=O)O)c1ccc(O)c(c1)Oc1ccc2cc1 (stereo not given in full)	16 µg/mL (≈ 12.3 µM)	8 µg/mL (≈ 6.15 µM)	4 µg/mL (≈ 3.08 µM)	> 128 µg/mL	4 µg/mL (≈ 3.08 µM)
CN1C(=O)[C@@H]2NC(=O)[C@@H]3NC(=O)[C@@H](c4ccc(O)cc4)NC(=O)[C@H](NC(=O)Cc4ccc(O)cc4)Cc4c[nH]c5cc(ccc45)-c4cc3cc(c4O)Oc3ccc(cc3)C[C@H]1C(=O)N[C@@H](C(=O)NCCC[N+]1(C)CCCC1)c1ccc(O)c(c1)Oc1ccc2cc1	8 µg/mL	–	> 128 µg/mL	1 µg/mL	–
CN1C(=O)[C@@H]2NC(=O)[C@@H]3NC(=O)[C@@H](c4ccc(O)cc4)NC(=O)[C@H](NC(=O)C(Nc4cc(O)cc(O)c4)c4ccc(O)cc4)Cc4c[nH]c5cc(ccc45)-c4cc3cc(c4O)Oc3ccc(cc3)C[C@H]1C(=O)N[C@@H](C(=O)O)c1ccc(O)c(c1)Oc1ccc2cc1 (stereo not given in full)	16 µg/mL (≈ 13 µM)	4 µg/mL (≈ 3.25 µM)	4 µg/mL (≈ 3.25 µM)	> 128 µg/mL	1 µg/mL (≈ 0.814 µM)
CN1C(=O)[C@@H]2NC(=O)[C@@H]3NC(=O)[C@@H](c4ccc(O)cc4)NC(=O)[C@H](NC(=O)C(NCCCCCCB(O)O)c4ccc(O)cc4)Cc4c[nH]c5cc(ccc45)-c4cc3cc(c4O)Oc3ccc(cc3)C[C@H]1C(=O)N[C@@H](C(=O)OCCCCCCB(O)O)c1ccc(O)c(c1)Oc1ccc2cc1 (stereo not given in full)	–	64 µg/mL (≈ 46.5 µM)	–	–	–
CN1C(=O)[C@@H]2NC(=O)[C@@H]3NC(=O)[C@@H](c4ccc(O)cc4)NC(=O)[C@H](NC(=O)C(NC(=O)OC(C)(C)C)c4ccc(O)cc4)Cc4c[nH]c5cc(ccc45)-c4cc3cc(c4O)Oc3ccc(cc3)C[C@H]1C(=O)N[C@@H](C(=O)O)c1ccc(O)c(c1)Oc1ccc2cc1 (stereo not given in full)	16 µg/mL (≈ 13.1 µM)	–	–	–	–
CN1C(=O)[C@@H]2NC(=O)[C@@H]3NC(=O)[C@@H](c4ccc(O)cc4)NC(=O)[C@H](NC(=O)C(Nc4cccc(-c5ccc(F)cc5)c4)c4ccc(O)cc4)Cc4c[nH]c5cc(ccc45)-c4cc3cc(c4O)Oc3ccc(cc3)C[C@H]1C(=O)N[C@@H](C(=O)O)c1ccc(O)c(c1)Oc1ccc2cc1 (stereo not given in full)	16 µg/mL (≈ 12.4 µM)	16 µg/mL (≈ 12.4 µM)	> 128 µg/mL	> 128 µg/mL	> 128 µg/mL
CN[C@H](CC(C)C)C(=O)N[C@H]1C(=O)N[C@@H](CC(N)=O)C(=O)N[C@H]2C(=O)N[C@H]3C(=O)N[C@H](C(=O)N[C@H](C(=O)O)c4cc(O)cc(O)c4-c4cc3ccc4O)[C@H](O)c3ccc(c(Cl)c3)Oc3cc2cc(c3O[C@@H]2O[C@H](CO)[C@@H](O)[C@H](O)[C@H]2O[C@H]2C[C@](C)(N)[C@H](O)[C@H](C)O2)Oc2ccc(cc2Cl)[C@H]1O [VANCOMYCIN]	> 128 µg/mL	32 µg/mL (≈ 22.1 µM)	–	4 µg/mL (≈ 2.76 µM)	0.5 µg/mL (≈ 0.345 µM)
CN1C(=O)[C@@H]2NC(=O)[C@@H]3NC(=O)[C@@H](c4ccc(O)cc4)NC(=O)[C@H](NC(=O)C(NCCS(=O)(=O)O)c4ccc(O)cc4)Cc4c[nH]c5cc(ccc45)-c4cc3cc(c4O)Oc3ccc(cc3)C[C@H]1C(=O)N[C@@H](C(=O)OCCS(=O)(=O)O)c1ccc(O)c(c1)Oc1ccc2cc1 (stereo not given in full)	> 128 µg/mL	> 128 µg/mL	> 128 µg/mL	–	–
CN1C(=O)[C@@H]2NC(=O)[C@@H]3NC(=O)[C@@H](c4ccc(O)cc4)NC(=O)[C@H](NC(=O)C(Nc4ccccn4)c4ccc(O)cc4)Cc4c[nH]c5cc(ccc45)-c4cc3cc(c4O)Oc3ccc(cc3)C[C@H]1C(=O)N[C@@H](C(=O)O)c1ccc(O)c(c1)Oc1ccc2cc1 (stereo not given in full)	16 µg/mL (≈ 13.4 µM)	16 µg/mL (≈ 13.4 µM)	–	–	4 µg/mL (≈ 3.34 µM)
CNCCNC(=O)[C@@H]1NC(=O)[C@@H]2Cc3ccc(cc3)Oc3cc4cc(c3O)-c3ccc5c(c[nH]c5c3)C[C@@H](NC(=O)C(N)c3ccc(O)cc3)C(=O)N[C@H](c3ccc(O)cc3)C(=O)N[C@H]4C(=O)N[C@@H](C(=O)N2C)c2ccc(cc2)Oc2cc1ccc2O (stereo not given in full)	1 µg/mL (≈ 0.849 µM)	4 µg/mL (≈ 3.4 µM)	–	0.5 µg/mL (≈ 0.425 µM)	–
CN1C(=O)[C@@H]2NC(=O)[C@@H]3NC(=O)[C@@H](c4ccc(O)cc4)NC(=O)[C@H](NC(=O)C(NCCO)c4ccc(O)cc4)Cc4c[nH]c5cc(ccc45)-c4cc3cc(c4O)Oc3ccc(cc3)C[C@H]1C(=O)N[C@@H](C(=O)OCCO)c1ccc(O)c(c1)Oc1ccc2cc1 (stereo not given in full)	–	–	32 µg/mL (≈ 26.5 µM)	16 µg/mL (≈ 13.2 µM)	–

— ChEMBL document CHEMBL5331111, “Synthetic Biology Facilitates Semisynthetic Development of Type V Glycopeptide Antibiotics Targeting Vancomycin-Resistant Enterococcus” (J Med Chem, 2023)
